Results as given in ChEMBL document CHEMBL1649317, “Acquisition of a transposon encoding extended-spectrum beta-lactamase SHV-12 by Pseudomonas aeruginosa isolates during the clinical course of a burn patient” (2010).
≈ marks a conversion by molar mass, not a printed value. Blank lines part the entries; values can stand above or below the compound they belong to.

Columns and labels:
Pseudomonas aeruginosa [1] = assay: Antimicrobial activity against SHV-12 ESBL producing Pseudomonas aeruginosa isolate 2205 isolated from burn patient by broth microdilution method; type: functional
How it was run: (§1)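 MICs were determined by broth microdilution following the CLSI proposal. For clavulanic acid combinations, clavulanate was held at a fixed concentration. The seven isolates came from a single burn patient over the clinical course. P072204 was taken from sputum; all others were taken from burn sites. Isolates were typed by PCR for blaSHV and IS26.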

Pseudomonas aeruginosa [2] = assay: Antimicrobial activity against SHV-12 ESBL producing Pseudomonas aeruginosa isolate 2206 isolated from burn patient by broth microdilution method; type: functional; how it was run: as §1
Pseudomonas aeruginosa [3] = assay: Antimicrobial activity against SHV-12 ESBL producing Pseudomonas aeruginosa isolate 2207 isolated from burn patient by broth microdilution method; type: functional; how it was run: as §1
Pseudomonas aeruginosa [4] = assay: Antimicrobial activity against SHV-12 ESBL producing Pseudomonas aeruginosa isolate 2201 isolated from burn patient by broth microdilution method; type: functional; how it was run: as §1
Pseudomonas aeruginosa [5] = assay: Antimicrobial activity against SHV-12 ESBL producing Pseudomonas aeruginosa isolate 2202 isolated from burn patient by broth microdilution method; type: functional; how it was run: as §1
Pseudomonas aeruginosa [6] = assay: Antimicrobial activity against SHV-12 ESBL producing Pseudomonas aeruginosa isolate 2203 isolated from burn patient by broth microdilution method; type: functional; how it was run: as §1
Pseudomonas aeruginosa [7] = assay: Antimicrobial activity against SHV-12 ESBL producing Pseudomonas aeruginosa isolate 2204 isolated from burn patient by broth microdilution method; type: functional; how it was run: as §1
Pseudomonas aeruginosa [8] = assay: Antimicrobial activity against SHV-12 ESBL producing Pseudomonas aeruginosa isolate 2201 isolated from burn patient by broth microdilution method in presence of beta-lactamase inhibitor clavulanic acid; type: functional
Pseudomonas aeruginosa [9] = assay: Antimicrobial activity against SHV-12 ESBL producing Pseudomonas aeruginosa isolate 2205 isolated from burn patient by broth microdilution method in presence of beta-lactamase inhibitor clavulanic acid; type: functional
Pseudomonas aeruginosa [10] = assay: Antimicrobial activity against SHV-12 ESBL producing Pseudomonas aeruginosa isolate 2206 isolated from burn patient by broth microdilution method in presence of beta-lactamase inhibitor clavulanic acid; type: functional
Pseudomonas aeruginosa [11] = assay: Antimicrobial activity against SHV-12 ESBL producing Pseudomonas aeruginosa isolate 2207 isolated from burn patient by broth microdilution method in presence of beta-lactamase inhibitor clavulanic acid; type: functional
Pseudomonas aeruginosa [12] = assay: Antimicrobial activity against SHV-12 ESBL non-producing Pseudomonas aeruginosa isolate 2202 isolated from burn patient by broth microdilution method in presence of beta-lactamase inhibitor clavulanic acid
Pseudomonas aeruginosa [13] = assay: Antimicrobial activity against SHV-12 ESBL non-producing Pseudomonas aeruginosa isolate 2203 isolated from burn patient by broth microdilution method in presence of beta-lactamase inhibitor clavulanic acid
Pseudomonas aeruginosa [14] = assay: Antimicrobial activity against SHV-12 ESBL non-producing Pseudomonas aeruginosa isolate 2204 isolated from burn patient by broth microdilution method in presence of beta-lactamase inhibitor clavulanic acid

MIC (Pseudomonas aeruginosa [1]): 256 µg/mL (≈ 533 µM)
MIC (Pseudomonas aeruginosa [2]): 512 µg/mL (≈ 1070 µM)
MIC (Pseudomonas aeruginosa [3]): 512 µg/mL (≈ 1070 µM)
Compound: CO/N=C(\C(=O)N[C@@H]1C(=O)N2C(C(=O)[O-])=C(C[N+]3(C)CCCC3)CS[C@H]12)c1csc(N)n1

Compound: NCC[C@H](O)C(=O)N[C@@H]1C[C@H](N)[C@@H](O[C@H]2O[C@H](CN)[C@@H](O)[C@H](O)[C@H]2O)[C@H](O)[C@H]1O[C@H]1O[C@H](CO)[C@@H](O)[C@H](N)[C@H]1O [AMIKACIN]
MIC (Pseudomonas aeruginosa [4]): 4 µg/mL (≈ 6.83 µM)
MIC (Pseudomonas aeruginosa [5]): 4 µg/mL (≈ 6.83 µM)
MIC (Pseudomonas aeruginosa [6]): 4 µg/mL (≈ 6.83 µM)
MIC (Pseudomonas aeruginosa [7]): 4 µg/mL (≈ 6.83 µM)
MIC (Pseudomonas aeruginosa [1]): 128 µg/mL (≈ 219 µM)
MIC (Pseudomonas aeruginosa [2]): 128 µg/mL (≈ 219 µM)
MIC (Pseudomonas aeruginosa [3]): 128 µg/mL (≈ 219 µM)

Compound: C[C@H]1[C@H](NC(=O)/C(=N\OC(C)(C)C(=O)O)c2csc(N)n2)C(=O)N1S(=O)(=O)O [AZTREONAM]
MIC (Pseudomonas aeruginosa [1]): 512 µg/mL (≈ 1180 µM)
MIC (Pseudomonas aeruginosa [2]): 512 µg/mL (≈ 1180 µM)
MIC (Pseudomonas aeruginosa [3]): 512 µg/mL (≈ 1180 µM)

Compound: CO/N=C(\C(=O)N[C@@H]1C(=O)N2C(C(=O)O)=C(COC(C)=O)CS[C@H]12)c1csc(N)n1 [CEFOTAXIME]
MIC (Pseudomonas aeruginosa [4]): 16 µg/mL (≈ 35.1 µM)
MIC (Pseudomonas aeruginosa [5]): 256 µg/mL (≈ 562 µM)
MIC (Pseudomonas aeruginosa [6]): 128 µg/mL (≈ 281 µM)
MIC (Pseudomonas aeruginosa [7]): 64 µg/mL (≈ 141 µM)
MIC (Pseudomonas aeruginosa [1]): 512 µg/mL (≈ 1120 µM)
MIC (Pseudomonas aeruginosa [2]): 512 µg/mL (≈ 1120 µM)
MIC (Pseudomonas aeruginosa [3]): 512 µg/mL (≈ 1120 µM)
MIC (Pseudomonas aeruginosa [8]): 16 µg/mL
MIC (Pseudomonas aeruginosa [9]): 64 µg/mL
MIC (Pseudomonas aeruginosa [10]): 64 µg/mL
MIC (Pseudomonas aeruginosa [11]): 64 µg/mL
MIC (Pseudomonas aeruginosa [12]): 256 µg/mL
MIC (Pseudomonas aeruginosa [13]): 128 µg/mL
MIC (Pseudomonas aeruginosa [14]): 64 µg/mL

Compound: CC(C)(O/N=C(\C(=O)N[C@@H]1C(=O)N2C(C(=O)[O-])=C(C[n+]3ccccc3)CS[C@H]12)c1csc(N)n1)C(=O)O [CEFTAZIDIME]
MIC (Pseudomonas aeruginosa [4]): 2 µg/mL (≈ 3.66 µM)
MIC (Pseudomonas aeruginosa [5]): 16 µg/mL (≈ 29.3 µM)
MIC (Pseudomonas aeruginosa [6]): 8 µg/mL (≈ 14.6 µM)
MIC (Pseudomonas aeruginosa [7]): 4 µg/mL (≈ 7.32 µM)
MIC (Pseudomonas aeruginosa [1]): 512 µg/mL (≈ 937 µM)
MIC (Pseudomonas aeruginosa [2]): 512 µg/mL (≈ 937 µM)
MIC (Pseudomonas aeruginosa [3]): 512 µg/mL (≈ 937 µM)
MIC (Pseudomonas aeruginosa [8]): 2 µg/mL
MIC (Pseudomonas aeruginosa [9]): 16 µg/mL
MIC (Pseudomonas aeruginosa [10]): 16 µg/mL
MIC (Pseudomonas aeruginosa [11]): 16 µg/mL
MIC (Pseudomonas aeruginosa [12]): 16 µg/mL
MIC (Pseudomonas aeruginosa [13]): 8 µg/mL
MIC (Pseudomonas aeruginosa [14]): 4 µg/mL

Compound: CCN1CCN(C(=O)N[C@@H](C(=O)N[C@@H]2C(=O)N3[C@@H]2SC(C)(C)[C@@H]3C(=O)O)c2ccccc2)C(=O)C1=O [PIPERACILLIN]
MIC (Pseudomonas aeruginosa [4]): 16 µg/mL (≈ 30.9 µM)
MIC (Pseudomonas aeruginosa [5]): 32 µg/mL (≈ 61.8 µM)
MIC (Pseudomonas aeruginosa [6]): 16 µg/mL (≈ 30.9 µM)
MIC (Pseudomonas aeruginosa [7]): 16 µg/mL (≈ 30.9 µM)
MIC (Pseudomonas aeruginosa [1]): 256 µg/mL (≈ 495 µM)
MIC (Pseudomonas aeruginosa [2]): 512 µg/mL (≈ 989 µM)
MIC (Pseudomonas aeruginosa [3]): 512 µg/mL (≈ 989 µM)
MIC (Pseudomonas aeruginosa [8]): 16 µg/mL
MIC (Pseudomonas aeruginosa [9]): 128 µg/mL
MIC (Pseudomonas aeruginosa [10]): 256 µg/mL
MIC (Pseudomonas aeruginosa [11]): 256 µg/mL
MIC (Pseudomonas aeruginosa [12]): 32 µg/mL
MIC (Pseudomonas aeruginosa [13]): 16 µg/mL
MIC (Pseudomonas aeruginosa [14]): 16 µg/mL

Compound: CC1(C)S[C@@H]2[C@H](NC(=O)[C@H](C(=O)O)c3ccsc3)C(=O)N2[C@H]1C(=O)O [TICARCILLIN]
MIC (Pseudomonas aeruginosa [4]): 16 µg/mL (≈ 41.6 µM)
MIC (Pseudomonas aeruginosa [5]): 32 µg/mL (≈ 83.2 µM)
MIC (Pseudomonas aeruginosa [6]): 32 µg/mL (≈ 83.2 µM)
MIC (Pseudomonas aeruginosa [7]): 64 µg/mL (≈ 166 µM)
MIC (Pseudomonas aeruginosa [1]): > 512 µg/mL
MIC (Pseudomonas aeruginosa [2]): > 512 µg/mL
MIC (Pseudomonas aeruginosa [3]): > 512 µg/mL
MIC (Pseudomonas aeruginosa [8]): 16 µg/mL
MIC (Pseudomonas aeruginosa [9]): > 512 µg/mL
MIC (Pseudomonas aeruginosa [10]): > 512 µg/mL
MIC (Pseudomonas aeruginosa [11]): > 512 µg/mL
MIC (Pseudomonas aeruginosa [12]): 32 µg/mL
MIC (Pseudomonas aeruginosa [13]): 32 µg/mL
MIC (Pseudomonas aeruginosa [14]): 64 µg/mL
